One may read the Ki as the dissociation constant of the complex between target and ligand, obtained from inhibition or displacement. Lower therefore signals tighter binding.

Assay [1] concerns the target Cholinesterase (Equus caballus) (UniProt P81908). The assay is described as follows: Inhibition of horse serum BChE at 500 uM using butyrylthiocholine as substrate by spectrophotometry relative to control. The gist of the method:
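Ellman method at 25 °C: 100 mM sodium phosphate pH 7.5, 1 mM MgCl2, 0.2 mM DTNB, BSA, 100 µM butyrylthiocholine, 2% methanol. Inhibitor 500 µM final; reaction started with equine serum BChE (10 nM final); initial rates at 412 nm. Rate divided by 2% methanol no-inhibitor control; at least three determinations with independently prepared inhibitor solutions, averaged.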

A further assay concerns the target Cholinesterase (Equus caballus, UniProt P81908). The assay is described as follows: Inhibition of horse serum BChE using butyrylthiocholine as substrate by spectrophotometry. The gist of the method: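 Initial rates monitored continuously at 412 nm (ε 14,150 M-1 cm-1), background from no-enzyme reaction. KI from dependence of observed rate constant on inhibitor concentration (typically twelve); at least three determinations averaged.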

Assay [2] addresses Acetylcholinesterase (Electrophorus electricus) (UniProt O42275). Briefly: Inhibition of electric eel AChE at 500 uM using acetylthiocholine as substrate by spectrophotometry relative to control. A digest of the protocol: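 Ellman method at 25 °C: 100 mM sodium phosphate pH 7.5, 1 mM MgCl2, 0.2 mM DTNB, BSA, 100 µM acetylthiocholine, 2% methanol. Inhibitor 500 µM final; reaction started with AChE (10 nM final); initial rates monitored at 412 nm. Rate divided by 2% methanol no-inhibitor control; at least three determinations with independently prepared inhibitor solutions, averaged.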

The species named for another assay is Bos taurus. Briefly: Inhibition of bovine pancreas alpha-chymotrypsin using N-benzoyl-l-tyrosine ethyl ester as substrate by spectrophotometry relative to control. A digest of the protocol:
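Enzyme (fresh 5 units/mL stock in ice-cold 1 mM HCl) added to start; initial rates read continuously at 256 nm, no-enzyme background subtracted. Rate with compound divided by control rate; at least two determinations with independently prepared inhibitor solutions, averaged.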

For assay [3], the target named is Cholinesterase (Equus caballus) (UniProt P81908). The assay is described as follows: Reversible inhibition of horse serum BChE at Ki using 25 mM of butyrylthiocholine as substrate preincubated for 1 min followed by substrate addition by spectrophotometry relative to control.
Sequence of Cholinesterase (Equus caballus) (P81908 whole entry): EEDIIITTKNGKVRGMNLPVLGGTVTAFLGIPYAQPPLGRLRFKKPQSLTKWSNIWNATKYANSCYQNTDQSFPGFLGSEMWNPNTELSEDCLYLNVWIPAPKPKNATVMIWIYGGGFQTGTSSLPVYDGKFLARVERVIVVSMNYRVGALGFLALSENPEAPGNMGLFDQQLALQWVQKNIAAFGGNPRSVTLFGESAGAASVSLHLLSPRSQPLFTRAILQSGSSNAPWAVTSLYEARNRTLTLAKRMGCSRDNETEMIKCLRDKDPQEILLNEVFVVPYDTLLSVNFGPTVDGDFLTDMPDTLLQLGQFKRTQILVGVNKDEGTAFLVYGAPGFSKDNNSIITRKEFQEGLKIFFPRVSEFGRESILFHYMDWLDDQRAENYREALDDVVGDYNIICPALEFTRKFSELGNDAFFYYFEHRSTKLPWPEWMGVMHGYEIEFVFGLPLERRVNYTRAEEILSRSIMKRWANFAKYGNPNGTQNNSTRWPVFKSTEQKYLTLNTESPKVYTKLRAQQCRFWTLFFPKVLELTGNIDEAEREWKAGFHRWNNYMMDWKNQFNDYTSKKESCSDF

Structures are written as SMILES.

Sequence of Acetylcholinesterase (Electrophorus electricus) (O42275 24-633 limits assumed): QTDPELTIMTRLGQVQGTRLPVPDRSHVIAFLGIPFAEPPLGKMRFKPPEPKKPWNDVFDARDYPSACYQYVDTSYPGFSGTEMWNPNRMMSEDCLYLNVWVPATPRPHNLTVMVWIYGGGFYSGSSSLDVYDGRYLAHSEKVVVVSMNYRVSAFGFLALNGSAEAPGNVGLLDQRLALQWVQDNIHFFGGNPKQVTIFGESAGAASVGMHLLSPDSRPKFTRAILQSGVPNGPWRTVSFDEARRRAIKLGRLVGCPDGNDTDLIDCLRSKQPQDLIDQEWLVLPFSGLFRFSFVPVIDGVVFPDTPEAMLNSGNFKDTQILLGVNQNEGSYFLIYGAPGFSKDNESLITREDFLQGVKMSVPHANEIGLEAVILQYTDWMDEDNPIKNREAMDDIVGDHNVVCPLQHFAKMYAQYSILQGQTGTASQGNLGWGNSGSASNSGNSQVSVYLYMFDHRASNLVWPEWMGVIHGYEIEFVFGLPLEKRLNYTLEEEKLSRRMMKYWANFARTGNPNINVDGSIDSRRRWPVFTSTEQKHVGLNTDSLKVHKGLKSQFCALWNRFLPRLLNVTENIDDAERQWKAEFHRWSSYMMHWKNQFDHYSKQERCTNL
Sequence of Cholinesterase (P81908 whole entry): as the sequence (P81908 whole entry) above

Regarding `CCCCOP(=O)(OCCCC)OCc1ccccc1C`, the fold change (FC) came out at 0.04 in assay [1], 0.98 in assay [2], 0.94 in the assay listed under Bos taurus and 0.95 in assay [3]. Also, the affinity at Cholinesterase corresponds to a Ki of 72 µM.

In the case of `CCCOP(=O)(OCCC)Oc1ccccc1`, at Cholinesterase, the Ki is 45 to 80 µM.

The compound `CCCCCOP(=O)(OCCCCC)Oc1ccccc1` yielded an inhibitory constant (Ki) at Cholinesterase of 6 µM.

As to `CCCCOP(=O)(OCCCC)Oc1cc(C)cc(C)c1`, the fold change (FC) stood at 0.01 in assay [1], 1 in assay [2], 0.95 in the assay listed under Bos taurus and 0.83 in assay [3]. Besides, on Cholinesterase, the Ki worked out at 1 µM.

Compound `CCOP(=O)(OCC)Oc1ccc2ccccc2c1` showed an inhibition constant Ki at Cholinesterase of 147 µM.

For `CCCCOP(=O)(OCCCC)Oc1ccc(C)c(C)c1`, the fold change (FC) in assay [1] was determined as 0.04; in assay [2], 1.04; in the assay listed under Bos taurus, 0.94; in assay [3], 0.93. On Cholinesterase, this compound returned an inhibition constant Ki of 9 µM.

Regarding `CCOP(=O)(OCC)Oc1ccccc1` [PHOSPHORIC ACID DIETHYL ESTER PHENYL ESTER], affinity at Cholinesterase was put at a Ki of 1590 µM.

For the compound `CCCCOP(=O)(OCCCC)Oc1ccc(C)cc1`, the fold change (FC) in assay [1] stood at 0.02; in assay [2] it was 0.89; in the assay filed under Bos taurus it was 0.96; in assay [3], 0.94. For the same compound, the Ki on Cholinesterase was 8 µM.

For the compound `CCCCOP(=O)(OCCCC)OCc1cccc(C)c1`, the fold change (FC) in assay [1] amounted to 0.12; in assay [2], 0.86; in the assay listed under Bos taurus, 0.94; in assay [3], 0.95. The compound also displayed a Ki at Cholinesterase of 24 µM.

As for `CCCCOP(=O)(OCCCC)OCc1ccc(C)cc1`, the fold change (FC) in assay [1] stood at 0.04; in assay [2] it was 0.87; in the assay listed under Bos taurus it was 0.92; in assay [3], 0.92. This compound also returned an inhibition constant (Ki) at Cholinesterase of 14 µM.

Consider `CCCCOP(=O)(OCCCC)Oc1ccc2ccccc2c1`, for which the fold change (FC) in assay [1] worked out at 0.01; in assay [2] it was 1.05; in the assay filed under Bos taurus it was 0.76; in assay [3] it was 0.8. Further, the affinity on Cholinesterase corresponds to a Ki of 1.9 µM.

The compound `CCOP(=O)(OCC)Oc1cc(C)cc(C)c1` showed a Ki on Cholinesterase of 583 µM.

Take `CCCCOP(=O)(OCCCC)OCc1ccccc1`: the fold change (FC) in assay [1] came to 0.01; in assay [2], 1; in the assay filed under Bos taurus it was 0.97; in assay [3], 0.92. This compound also displayed a Ki on Cholinesterase of 2 µM.

As for `CCCCOP(=O)(OCCCC)Oc1cc(C)c(C)c(C)c1`, the fold change (FC) in assay [1] was found to be 0.09; in assay [2] it was 1.09; in the assay filed under Bos taurus it was 0.84; in assay [3] it was 0.88. For the same compound, on Cholinesterase, the affinity corresponds to a Ki of 11 µM.

`CCCCOP(=O)(OCCCC)Oc1cccc(C)c1`: the fold change (FC) was 0.15 in assay [1], 0.99 in assay [2], 0.89 in the assay listed under Bos taurus and 0.94 in assay [3]. Moreover, the Ki at Cholinesterase amounted to 16 µM.

With `CCCCOP(=O)(OCCCC)Oc1cccc2ccccc12`, the fold change (FC) in assay [1] is 0.21; in assay [2] it was 1.07; in the assay filed under Bos taurus it was 0.93; in assay [3], 0.71. For the same compound, the affinity at Cholinesterase corresponds to a Ki of 22 µM.

Consider `CCCCOP(=O)(OCCCC)Oc1ccccc1C`, for which the fold change (FC) is 0.27 in assay [1], 0.99 in assay [2], 0.92 in the assay filed under Bos taurus and 0.91 in assay [3]. Moreover, the affinity at Cholinesterase corresponds to a Ki of 50 µM.

For `CCCCOP(=O)(OCCCC)OCCc1ccccc1`, the fold change (FC) in assay [1] is 0.11; in assay [2], 1.02; in the assay listed under Bos taurus it was 0.89; in assay [3] it was 0.97. Further, on Cholinesterase, the affinity corresponds to a Ki of 53 µM.

In turn, `CCCCOP(=O)(OCCCC)Oc1ccccc1` returned an inhibition constant Ki at Cholinesterase of 45 to 80 µM.

The values above are taken from ChEMBL document CHEMBL4033639, “Synthesis, biochemical evaluation, and molecular modeling studies of aryl and arylalkyl di-n-butyl phosphates, effective butyrylcholinesterase inhibitors” (Bioorg Med Chem, 2017).
